Laboratory results from ChEMBL document CHEMBL1148785, “Second generation tetrahydroquinoline-based protein farnesyltransferase inhibitors as antimalarials” (J Med Chem, 2007).

How the values were obtained:
Plasmodium falciparum [1] = assay: Inhibition of Plasmodium falciparum protein farnesyltransferase at 50 nM by scintillation proximity assay
Plasmodium falciparum [2] = assay: Inhibition of Plasmodium falciparum protein farnesyltransferase at 5 nM by scintillation proximity assay
Plasmodium falciparum [3] = assay: Inhibition of Plasmodium falciparum protein farnesyltransferase at 0.5 nM by scintillation proximity assay
Plasmodium falciparum [4] = assay: Antimalarial activity against Plasmodium falciparum 3D7; format: functional; conditions: Plasmodium falciparum, 3D7; read-out: ED50 (the source's name)
Summary of the method: (§1)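 Asynchronous culture in type A+ erythrocytes at 0.5% parasitemia and 0.5% hematocrit, grown in RPMI-1640 with 20% heat-inactivated human A+ plasma. Compound was serially diluted from a top final 5 µM, with DMSO vehicle as 100% growth. Plates ran 48 h at 37 °C under 5% CO2/5% O2/90% N2, then [3H]-hypoxanthine (0.3 µCi) for 24 h. Filter-harvested counts were corrected for the uninfected-RBC background. ED50 by linear regression; duplicates averaged.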

Plasmodium falciparum [5] = assay: Antimalarial activity against Plasmodium falciparum K1; format: functional; conditions: Plasmodium falciparum, K1; read-out: ED50 (the source's name); summary of the method: as §1

Row | SMILES | inhibition (Plasmodium falciparum [1]) [%] | inhibition (Plasmodium falciparum [2]) [%] | inhibition (Plasmodium falciparum [3]) [%] | EC50 (Plasmodium falciparum [4]) [nM] | EC50 (Plasmodium falciparum [5]) [nM]
1 | C=C(Br)CN(C1Cc2cc(-c3ccccc3)ccc2N(Cc2cncn2C)C1)S(=O)(=O)c1cn(C)cn1 (stereo not given) | 97 | 89 | 21 | 380 | 360
2 | Cn1cnc(S(=O)(=O)N(CC(=O)O)C2Cc3cc(C#N)ccc3N(Cc3cncn3C)C2)c1 (stereo not given) | 97 | 81 | 19 | 125 | 400
3 | Cn1cncc1CN1CC(N(CCCN)S(=O)(=O)c2ccccn2)Cc2cc(C#N)ccc21 (stereo not given) | 32 | 7 | 0 | > 5000 | > 5000
4 | CC(=O)Nc1nc(C)c(S(=O)(=O)N(CC(=O)NC(C)(C)C)C2Cc3cc(C#N)ccc3N(Cc3cncn3C)C2)s1 (stereo not given) | 11 | 2 | 5 | > 5000 | > 5000
5 | CN(C)CCCN(C1Cc2cc(C#N)ccc2N(Cc2cncn2C)C1)S(=O)(=O)c1cn(C)cn1 (stereo not given) | 34 | 9 | 0 | 2600 | > 5000
6 | Cc1oncc1CN(C1Cc2cc(-c3ccccc3)ccc2N(Cc2cn(C)cn2)C1)S(=O)(=O)c1cn(C)cn1 (stereo not given) | 79 | 26 | 0 | 3000 | 3700
7 | Cn1cncc1CN1CC(N(Cc2ocnc2-c2ccccc2)S(=O)(=O)c2ccccn2)Cc2cc(C#N)ccc21 (stereo not given) | 98 | 82 | 19 | 51 | 210
8 | Cn1cnc(S(=O)(=O)N(Cc2ccc(C#N)cc2)C2Cc3cc(C#N)ccc3N(Cc3cncn3C)C2)c1 (stereo not given) | 96 | 90 | 54 | 70 | 55
9 | Cn1cnc(S(=O)(=O)N(CCc2c[nH]c3ccccc23)C2Cc3cc(C#N)ccc3N(Cc3cncn3C)C2)c1 (stereo not given) | 97 | 91 | 55 | 130 | 130
10 | Cn1cncc1CN1CC(N(CCCCCC(N)=O)S(=O)(=O)c2ccccn2)Cc2cc(C#N)ccc21 (stereo not given) | 81 | 32 | 4 | 300 | 250
11 | CCN(CCCCN(C1Cc2cc(C#N)ccc2N(Cc2cncn2C)C1)S(=O)(=O)c1ccccn1)C(=O)OC (stereo not given) | 89 | 69 | 26 | 250 | 600
12 | Cn1cnc(CN2CC(N(Cc3ccc(C(F)(F)F)o3)S(=O)(=O)c3cn(C)cn3)Cc3cc(-c4ccccc4)ccc32)c1 (stereo not given) | 88 | 46 | 0 | 4600 | 3500
13 | Cn1cnc(CN2CC(N(CCNC(=O)OC(C)(C)C)S(=O)(=O)c3cn(C)cn3)Cc3cc(-c4ccccc4)ccc32)c1 (stereo not given) | 98 | 81 | 18 | 2400 | 750
14 | COC(=O)N1CCC(CN(C2Cc3cc(C#N)ccc3N(Cc3cncn3C)C2)S(=O)(=O)c2ncn(C)c2C)CC1 (stereo not given) | 100 | 97 | 49 | 35 | < 20
15 | Cn1cncc1CN1CC(N(CCc2ccccc2C(F)(F)F)S(=O)(=O)c2ccccn2)Cc2cc(C#N)ccc21 (stereo not given) | 95 | 53 | 1 | 300 | 1500
16 | Cn1cnc(S(=O)(=O)N(CCCCCC(N)=O)C2Cc3cc(C#N)ccc3N(Cc3cncn3C)C2)c1 (stereo not given) | 98 | 87 | 31 | 150 | 73
17 | Cc1c(S(=O)(=O)N(CC2CCN(C(=O)OC(C)(C)C)CC2)C2Cc3cc(C#N)ccc3N(Cc3cncn3C)C2)ncn1C (stereo not given) | 98 | 87 | 18 | 140 | 75
18 | Cn1cnc(S(=O)(=O)N(CCN2CCCCC2)C2Cc3cc(C#N)ccc3N(Cc3cncn3C)C2)c1 (stereo not given) | 93 | 62 | 9 | 200 | 300
19 | Cn1cnc(S(=O)(=O)N(CCN)C2Cc3cc(C#N)ccc3N(Cc3cncn3C)C2)c1 (stereo not given) | 72 | 15 | 0 | > 5000 | > 5000
20 | Cn1cnc(CN2CC(N(Cc3ccc(S(C)(=O)=O)cc3)S(=O)(=O)c3cn(C)cn3)Cc3cc(-c4ccccc4)ccc32)c1 (stereo not given) | 98 | 84 | 32 | 270 | 450
21 | COC(=O)N1CCC(CN(C2Cc3cc(C#N)ccc3N(Cc3cncn3C)C2)S(=O)(=O)c2cccc3nonc23)CC1 (stereo not given) | 99 | 89 | 31 | 135 | 100

Row | SMILES | inhibition (Plasmodium falciparum [1]) [%] | inhibition (Plasmodium falciparum [2]) [%] | inhibition (Plasmodium falciparum [3]) [%] | EC50 (Plasmodium falciparum [4]) [nM] | EC50 (Plasmodium falciparum [5]) [nM]
22 | COC(=O)c1ccnc(CN(C2Cc3cc(C#N)ccc3N(Cc3cncn3C)C2)S(=O)(=O)c2cn(C)cn2)c1 (stereo not given) | 100 | 98 | 46 | 620 | 163
23 | Cn1cncc1CN1CC(N(Cc2ccccc2F)S(C)(=O)=O)Cc2cc(C#N)ccc21 (stereo not given) | 51 | 7 | 0 | 600 | > 5000
24 | Cn1cncc1CN1CC(N(CC2CCN(C(=O)CNC(=O)OC(C)(C)C)CC2)S(=O)(=O)c2ccccn2)Cc2cc(C#N)ccc21 (stereo not given) | 88 | 15 | 37 | 750 | 690
25 | Cn1cncc1CN1CC(N(CC2CCN(C(=O)Nc3ccc(Br)cc3)CC2)S(=O)(=O)c2ccccn2)Cc2cc(C#N)ccc21 (stereo not given) | 38 | 0 | 0 | 3000 | 2800
26 | COC(=O)N(C)CCCN(C1Cc2cc(C#N)ccc2N(Cc2cncn2C)C1)S(=O)(=O)c1ccccn1 (stereo not given) | 95 | 68 | 6 | 18 | 45
27 | Cn1cc(S(=O)(=O)N(Cc2ccccc2F)C2Cc3cc(C#N)ccc3N(Cc3cncn3C)C2)cn1 (stereo not given) | 94 | 62 | 23 | 175 | 175
28 | Cn1cncc1CN1CC(N(CC(=O)NC(C)(C)C)S(=O)(=O)CCN2C(=O)c3ccccc3C2=O)Cc2cc(C#N)ccc21 (stereo not given) | 60 | 21 | 14 | > 5000 | > 5000
29 | Cn1cnc(CN2CC(N(CC(=O)NC(C)(C)C)S(=O)(=O)c3ccccn3)Cc3cc(-c4ccccc4)ccc32)c1 (stereo not given) | 11 | 6 | 6 | > 5000 | 3000
30 | CCS(=O)(=O)N(CC1CCN(C(=O)OC)CC1)C1Cc2cc(C#N)ccc2N(Cc2cncn2C)C1 (stereo not given) | 44 | 0 | 0 | 4100 | > 5000
31 | Cn1cncc1CN1CC(N(Cc2ccc(S(C)(=O)=O)cc2)S(=O)(=O)c2cncn2C)Cc2cc(C#N)ccc21 (stereo not given) | 100 | 100 | 84 | < 20 | < 20
32 | Cn1cnc(S(=O)(=O)N(CCc2ccccc2F)C2Cc3cc(C#N)ccc3N(Cc3cncn3C)C2)c1 (stereo not given) | 100 | 98 | 43 | 16 | 16
33 | COCCCCCN(C1Cc2cc(C#N)ccc2N(Cc2cncn2C)C1)S(=O)(=O)c1ccccn1 (stereo not given) | 96 | 65 | 17 | 189 | 932
34 | Cn1cncc1CN1CC(N(CC2CCN(C(=O)C3CCCC3)CC2)S(=O)(=O)c2ccccn2)Cc2cc(C#N)ccc21 (stereo not given) | 100 | 39 | 94 | 58 | 50
35 | COC(=O)N1CCC(CN(C2Cc3cc(C#N)ccc3N(C(C)c3cnc[nH]3)C2)S(=O)(=O)c2ccccn2)CC1 (stereo not given) | 96 | 79 | 12 | 650 | 650
36 | Cn1cnc(S(=O)(=O)N(Cc2ccc(F)cc2)C2Cc3cc(C#N)ccc3N(Cc3cncn3C)C2)c1 (stereo not given) | 99 | 93 | 50 | 40 | 100
37 | CC(=O)Nc1ccc(S(=O)(=O)N(Cc2ccccc2F)C2Cc3cc(C#N)ccc3N(Cc3cncn3C)C2)cc1 (stereo not given) | 25 | 4 | 4 | 150 | 150
38 | Cn1cc(S(=O)(=O)N(Cc2ccc(S(C)(=O)=O)cc2)C2Cc3cc(C#N)ccc3N(Cc3cncn3C)C2)cn1 (stereo not given) | 97 | 88 | 36 | 75 | 60
39 | Cn1cncc1CN1CC(N(CCc2ccccc2F)S(=O)(=O)c2ccccn2)Cc2cc(C#N)ccc21 (stereo not given) | 98 | 81 | 22 | 120 | 600
40 | COC(=O)N1CCC(CN(C2Cc3cc(C#N)ccc3N(Cc3cncn3C)C2)S(=O)(=O)c2ccc3c(c2)OCCCO3)CC1 (stereo not given) | 99 | 81 | 24 | 138 | 105
41 | COC(=O)N1CCC(CN(C2Cc3cc(C#N)ccc3N(Cc3cncn3C)C2)S(=O)(=O)C2CC2)CC1 (stereo not given) | 37 | 3 | 0 | > 5000 | 3950
